Screens from PubChem BioAssay.
Only some compounds are listed: those with a hit (about 0.86% of all), similar ones and a draw of the others.
S100A4 inh HTS: inhibitors of S100A4-myosin IIA peptide binding, primary screen, biochemical, fluorescence polarization, TAMRA-MyoIIA peptide; Protein S100-A4 (Homo sapiens), P26447; inhibition, % at 10.7 µM; actives 0.14% (n = 360,000); AID 652163, 2013;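 active = mean inhibition of at least 70% across replicates, with every replicate also reaching that level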
Target sequence (P26447 whole entry, looked up): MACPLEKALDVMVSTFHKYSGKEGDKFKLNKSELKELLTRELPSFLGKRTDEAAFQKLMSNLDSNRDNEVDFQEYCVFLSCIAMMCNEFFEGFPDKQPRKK
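Test system – S100A4 monomer (human) · Compound – single-point compound testing · Schedule – 5 min incubation before reading · Probe or stimulus – TAMRA-labelled myosin IIA heavy-chain peptide probe, 5 nM · Benchmarks – neutral control DMSO, positive control TFP · Medium – Calcium-containing HEPES buffer, pH 7.2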
AF4-AF9 inh: inhibitors of AF4 peptide binding to AF9, primary screen, biochemical, AlphaScreen, biotin-AF4 peptide, FLAG-AF9, single point. Protein AF-9 (Homo sapiens), P42568. inhibition, % at 10 µM. actives 0.47% (n = 350,000);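 active = every replicate reaching a set inhibition limit, whatever the replicate mean, cut at about 25% in these data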;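 also: 0% = plate neutral control median and 100% = total signal loss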
Target sequence (P42568 whole entry, looked up): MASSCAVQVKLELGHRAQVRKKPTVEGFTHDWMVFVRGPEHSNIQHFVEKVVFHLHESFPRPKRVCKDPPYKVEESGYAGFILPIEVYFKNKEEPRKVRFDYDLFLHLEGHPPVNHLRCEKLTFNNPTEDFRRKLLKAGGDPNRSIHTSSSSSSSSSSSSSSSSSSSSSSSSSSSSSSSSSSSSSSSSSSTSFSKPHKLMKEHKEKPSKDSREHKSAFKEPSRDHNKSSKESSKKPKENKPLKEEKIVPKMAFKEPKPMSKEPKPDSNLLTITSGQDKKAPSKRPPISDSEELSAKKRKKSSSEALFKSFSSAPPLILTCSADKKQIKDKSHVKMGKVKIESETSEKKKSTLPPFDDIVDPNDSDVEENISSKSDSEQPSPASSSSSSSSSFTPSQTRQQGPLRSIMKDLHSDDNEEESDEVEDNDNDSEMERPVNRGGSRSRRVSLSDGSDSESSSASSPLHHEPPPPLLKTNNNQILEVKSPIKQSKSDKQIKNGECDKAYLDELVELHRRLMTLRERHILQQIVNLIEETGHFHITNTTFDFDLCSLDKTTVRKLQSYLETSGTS
Rtt109 HAT inh: inhibitors of C. albicans Rtt109/Vps75 HAT, primary screen, biochemical, ThioGlo CoA-SH fluorescence, plate reader. actives 0.16% (n = 330,000). inhibition, % at 34.9 µM. Histone acetyltransferase RTT109 (Candida albicans (strain SC5314 / ATCC MYA-2876)), …. purified Rtt109/Vps75, 4 h;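 active = inhibition of at least 50% in every replicate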
ERAP1 HTS inh: human ERAP1 aminopeptidase inhibitors, primary screen, biochemical, single point, plate reader. Endoplasmic reticulum aminopeptidase 1 (Homo sapiens), Q9NZ08. recombinant ERAP1, Leu-AMC fluorescence, 60 min. inhibition, % at 10.7 µM. actives 0.15% (n = 340,000);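 active = mean replicate inhibition of at least 30%, or all replicates individually reaching that 30% level; inactive = mean below 30% and not every replicate reaching it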;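 also: 0% = neutral control wells and 100% = L-leucinethiol positive control wells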
miR122 inh: miR-122 Renilla sensor signal increase in Huh7, primary screen, miR-122 inhibitor project, cell-based, single point, plate reader. Huh7 miR-122 Renilla luciferase sensor, 48 h; neutral wells = 0, positive control = 100. activation (reporter increase), % at 12.5 µM. actives 0.3% (n = 340,000);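 active = mean replicate activation score at least 90 and every replicate individually at or above 90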;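 also: higher luciferase means less miR-122 activity so hits act as miR-122 inhibitors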
Active calls of the source: *; i = inactive; ? = inconclusive; nt = not tested or not shown; ! = not active in a repeat; [ ] = dose if it differs, or a comment.

SMILES | S100A4 inh HTS | AF4-AF9 inh | Rtt109 HAT inh | ERAP1 HTS inh | miR122 inh
C[C@H]1CN([C@@H](C)CO)C(=O)Cc2cc(N(C)C)ccc2O[C@@H]1CN(C)Cc1ccc(C(=O)Nc2ccccc2N)cc1 | -1.4 | 5.6 | nt | -0.8 | 26.7[16.7 µM]
COc1cccc(C#Cc2ccc([C@H]3[C@H](CO)N4C(=O)CN(S(=O)(=O)c5ccccc5C)C[C@@H]34)cc2)c1 | -5.7 | -2.9 | nt | 0.0 | nt
COc1ccc(S(=O)(=O)Nc2ccc(S(=O)(=O)N3CCCCC3)cc2)cc1C | nt | nt | 9.3 | nt | 251.5*
C[C@@H]1CCCCO[C@H](CN(C)C(=O)CCC(F)(F)F)[C@H](C)CN([C@@H](C)CO)C(=O)c2cc(NS(=O)(=O)c3cccs3)ccc2O1 | nt | nt | nt | nt | -2.6[16.7 µM]
CC(=O)N1CCc2cc(S(=O)(=O)Nc3cccc(C(F)(F)F)c3)ccc21 | nt | nt | -1.7 | nt | 99.7*
COc1ccccc1/C=C1\SC(=S)N(CCC(=O)Nc2ccc(C(=O)O)c(O)c2)C1=O | 1.5 | 25.8* | -3.2 | -38.8 | nt
CCN1CCN(Cc2c(O)ccc3c(C)cc(=O)oc23)CC1 | -6.8 | -12.2 | -0.7 | 32.8* | -4.5
COc1ccccc1CN1[C@H](CO)[C@H]2c3ccccc3N(C(=O)c3cccnc3)C[C@H]21 | 130.1* | -5.6 | nt | 3.2 | 21.4[16.7 µM]
COc1cccc(C#Cc2ccc([C@H]3[C@@H](CO)N4C(=O)CN(C(=O)Cc5ccccc5)C[C@H]34)cc2)c1 | 6.8 | nt | nt | nt | nt
O=C(N[C@@H]1C=C[C@H](CC(=O)N2CCc3ccccc3C2)O[C@@H]1CO)C1CCOCC1 | -0.5 | -3.8 | nt | 0.5 | nt
Cc1noc(C)c1NC(=O)N(C)C[C@@H]1Oc2cc(C#CCC3CCCC3)ccc2S(=O)(=O)N([C@H](C)CO)C[C@H]1C | -1.0 | ? | nt | 0.2 | 5.5[16.7 µM]
C/C=C/c1ccc([C@@H]2[C@@H](CO)N(C(=O)c3cnccn3)C23CN(C(C)=O)C3)cc1 | 4.0 | -0.9 | nt | -3.2 | nt
Cc1cc(C(C)(C)C)ccc1NC(=O)CC(C)(C)CC(=O)O | -1.0 | 25.9* | -3.1 | 4.0 | 1.4
CC(=O)Nc1ccc(S(=O)(=O)NCCc2ccc(S(N)(=O)=O)cc2)cc1 | nt | nt | 7.8 | nt | 225.6*
CCCC(O)C#Cc1cnc2c(c1)C(=O)N([C@H](C)CO)C[C@H](C)[C@H](CN(C)C(=O)NC(C)C)O2 (stereo partly specified) | 4.0 | -1.3 | nt | 5.3 | -3.8[16.7 µM]
CCOc1ccc(Br)cc1S(=O)(=O)Nc1ccc(Cl)c(S(=O)(=O)N(CC)c2ccccc2)c1 | -3.0 | 3.3 | -2.6 | -4.5 | 281.0*
COc1cc(CNCc2ccc(C)cc2)cc(OC)c1OC | -3.0 | -1.6 | 50.5* | -4.9 | 0.5
Cc1cc(Cl)c(S(=O)(=O)N2CCCC2)cc1OCC(N)=O | -2.3 | -3.7 | 50.1* | -0.5 | nt
O=C(CN1CCCCC1)n1c2ccccc2c2ccccc21 | 8.5 | nt | 55.8* | 1.2 | 12.7
C[C@@H]1CN([C@H](C)CO)S(=O)(=O)c2ccc(C3=CCCCC3)cc2O[C@H]1CN(C)C(=O)Nc1ccc2c(c1)OCO2 | -15.6 | 10.4 | nt | 0.6 | 35.2[16.7 µM]
C[C@@H]1CCCCO[C@H](CN(C)CC2CC2)[C@@H](C)CN([C@H](C)CO)C(=O)c2cc(NC(=O)Nc3ccc4c(c3)OCO4)ccc2O1 | -20.6 | 25.5* | nt | 0.1 | 7.2[16.7 µM]
CC(C)Cc1cc(C(=O)NCCCN2CCOCC2)no1 | 150.7* | 0.0 | 10.9 | -0.9 | 4.8
O=C(C[C@H]1C=C[C@H](NS(=O)(=O)c2ccc(F)cc2)[C@@H](CO)O1)NC1CCC1 | 2.5 | -4.8 | nt | -5.1 | nt
O=C(CCN1CCC(c2ccccc2)C1)c1ccccc1 (stereo unspecified) | -1.4 | 6.2 | -6.7 | 1.5 | -1.2
CC(=O)NC(c1cccc([N+](=O)[O-])c1)c1ccc2cccnc2c1O (stereo unspecified) | 0.0 | 1.3 | -13.2 | -0.2 | nt
SMILES | S100A4 inh HTS | AF4-AF9 inh | Rtt109 HAT inh | ERAP1 HTS inh | miR122 inh
COc1ccc(CN(C)C[C@@H]2Oc3ccc(NC(=O)Cc4ccccc4)cc3CC(=O)N([C@H](C)CO)C[C@@H]2C)cc1 | -5.5 | -6.5 | nt | 4.8 | 0.5[16.7 µM]
CC(C)CNC(=O)COC(=O)c1cccc(S(=O)(=O)NCC(F)(F)F)c1 | -0.1 | 25.2* | 2.4 | 0.7 | 7.5
CCN1C(=O)c2cccc3c(S(=O)(=O)NCCc4c[nH]c5ccccc45)ccc1c23 | nt | nt | -6.0 | nt | 497.5*
COc1ccc(OC)c(NS(=O)(=O)c2ccc(N3CCCC3=O)cc2)c1 | nt | nt | -2.5 | nt | 120.0*
O=[N+]([O-])c1ccc(N2CCN(C(=S)NCc3ccc(Cl)cc3)CC2)cc1 | -0.6 | 33.6* | -2.7 | 0.8 | nt
O=C(O/N=C1\CCS(=O)(=O)c2sccc21)c1ccccc1 | nt | nt | -0.7 | nt | 170.0*
C[C@@H]1CCCCO[C@@H](CN(C)Cc2ccc3c(c2)OCO3)[C@@H](C)CN([C@@H](C)CO)C(=O)c2cc(NC(=O)Nc3ccc4c(c3)OCO4)ccc2O1 | -10.4 | 11.7 | nt | -2.0 | 8.4[16.7 µM]
C[C@H]1CN([C@@H](C)CO)C(=O)c2ccccc2-c2ccccc2CO[C@H]1CN(C)S(=O)(=O)c1cccc(F)c1 | 10.1 | 1.1 | nt | 1.0 | nt
O=S(=O)(c1ccc(NC(=S)NCCC(c2ccccc2)c2ccccc2)cc1)N1CCOCC1 | nt | nt | 20.9 | nt | nt
CCc1ccccc1NC(=O)CCNS(=O)(=O)c1cc(Br)cnc1N | -4.3 | -1.1 | 4.2 | 2.9 | 4.1
CC=Cc1ccc2n(c1=O)C[C@H]1N[C@@H]2[C@@H](C(=O)NC2CCCCC2)[C@@H]1CO (mixture of isomers) | 0.2 | -3.0 | nt | 0.2 | nt
CSc1nnc2c3cc(F)ccc3n(Cc3ccccc3)c2n1 | nt | nt | -6.5 | nt | 163.6*
CCC(=O)N1[C@H](CN(CC)C(=O)c2cccc(F)c2)[C@H](c2ccccc2)[C@@H]1CO | 34.0 | -1.3 | nt | nt | 125.0*[16.7 µM]
COC(=O)[C@H]1[C@H](CO)[C@H]2Cn3c(ccc(-c4ccccc4)c3=O)[C@H]2N1Cc1ccccc1F | -3.3 | 0.1 | nt | -0.3 | -0.8[16.7 µM]
C[n+]1ccccc1/C=N/O | 1.4 | -1.1 | 6.5 | 92.2*! | -3.1
C/C=C/c1ccc2c(c1)O[C@@H](CN(C)C(=O)C1CC1)[C@@H](C)CN([C@@H](C)CO)S2(=O)=O | nt | nt | nt | nt | 2.7[16.7 µM]
Cc1ccc(S(=O)(=O)N(C)C[C@@H]2Oc3ccc(NC(=O)Nc4ccc5c(c4)OCO5)cc3CC(=O)N([C@@H](C)CO)C[C@H]2C)cc1 | 7.4 | 4.5 | nt | -3.4 | -5.9[16.7 µM]
